Reference: ChEMBL document CHEMBL3774372, “Design, physico-chemical properties and biological evaluation of some new N-[(phenoxy)alkyl]- and N-{2-[2-(phenoxy)ethoxy]ethyl}aminoalkanols as anticonvulsant agents” (Bioorg Med Chem, 2016)
The source made the active and inactive calls.

Legend:
Vibrio harveyi [1] = assay: Antimutagenic activity against Vibrio harveyi BB7XM assessed as inhibition of NQNO-induced mutagenicity after 48 hrs; assay type: functional
Method in brief: (§1)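 V. harveyi cultures grown exponentially to A600 0.1 at 30 °C, exposed to test compound for 15 min, then to NQNO, and grown on to A600 0.3–0.4. 5 × 10⁶ cells plated on BOSS agar with neomycin (100, final). Neomycin-resistant colonies counted after 48 h at 30 °C. Result given as % inhibition of NQNO mutagenicity; three independent repeats.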

Mus musculus [2] = assay: Anticonvulsant activity in mouse assessed as protection against maximal electric shock-induced seizures at 30 mg/kg, ip measured after 4 hrs; assay type: functional, organism-based
Method in brief: (§2)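 Mice dosed ip with suspension in 0.5% methylcellulose; maximal electroshock applied at the listed time after dosing. Protection = abolition of hindlimb tonic extension component of seizure; reported as animals protected/animals tested.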

Mus musculus [3] = assay: Neurotoxicity in mouse at 100 mg/kg, ip after 0.5 hrs by rotarod test; assay type: toxicity, organism-based; settings: in vivo
Method in brief: (§3)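 Mice were dosed ip with compound suspended in 0.5% methylcellulose. Rotarod: a 1 in. knurled rod turning at 6 rpm. Neurotoxicity was scored as failure to stay on the rod for at least 1 min in each of three trials. Results are given as the number of animals affected out of the number tested.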

Vibrio harveyi [4] = assay: Antimutagenic activity against Vibrio harveyi BB7X assessed as inhibition of NQNO-induced mutagenicity after 48 hrs; assay type: functional; method in brief: as §1
Vibrio harveyi [5] = assay: Mutagenicity in Vibrio harveyi BB7M assessed as number of colonies after 48 hrs (reference value: 13 to 14 no_unit); assay type: ADME, organism-based; settings: in vivo
Method in brief: (§4)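 Vibrio harveyi mutagenicity test: test compound was added to exponentially growing cultures (A600 = 0.1, 30 °C) and grown to OD600 0.3–0.4. Then 5 × 10^6 cells were plated on BOSS agar with neomycin (final 100 µg/mL) and incubated 48 h at 30 °C. Neomycin-resistant colonies were counted. Triplicate; controls were water, DMSO and NQNO 40 ng/mL.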

Mus musculus [6] = assay: Neurotoxicity in mouse at 300 mg/kg, ip after 4 hrs by rotarod test; assay type: toxicity, organism-based; settings: in vivo; method in brief: as §3
Vibrio harveyi [7] = assay: Antimutagenic activity against Vibrio harveyi BB7M assessed as inhibition of NQNO-induced mutagenicity after 48 hrs; assay type: functional; method in brief: as §1
Mus musculus [8] = assay: Anticonvulsant activity in mouse assessed as protection against maximal electric shock-induced seizures at 30 mg/kg, ip measured after 0.5 hrs; assay type: functional, organism-based; method in brief: as §2
Vibrio harveyi [9] = assay: Mutagenicity in Vibrio harveyi BB7X assessed as number of colonies after 48 hrs (reference value: 15 to 16 no_unit); assay type: ADME, organism-based; settings: in vivo; method in brief: as §4
Vibrio harveyi [10] = assay: Antimutagenic activity against Vibrio harveyi BB7 assessed as inhibition of NQNO-induced mutagenicity after 48 hrs; assay type: functional; method in brief: as §1
Mus musculus [11] = assay: Neurotoxicity in mouse at 300 mg/kg, ip after 0.5 hrs by rotarod test; assay type: toxicity, organism-based; settings: in vivo; method in brief: as §3
Vibrio harveyi [12] = assay: Mutagenicity in Vibrio harveyi BB7XM assessed as number of colonies after 48 hrs (reference value: 14 no_unit); assay type: ADME, organism-based; settings: in vivo; method in brief: as §4
Mus musculus [13] = assay: Neurotoxicity in mouse at 30 mg/kg, ip after 0.5 hrs by rotarod test; assay type: toxicity, organism-based; settings: in vivo; method in brief: as §3
Mus musculus [14] = assay: Anticonvulsant activity in mouse assessed as protection against maximal electric shock-induced seizures at 100 mg/kg, ip measured after 4 hrs; assay type: functional, organism-based; method in brief: as §2
Vibrio harveyi [15] = assay: Mutagenicity in Vibrio harveyi BB7 assessed as number of colonies after 48 hrs (reference value: 13 to 14 no_unit); assay type: ADME, organism-based; settings: in vivo; method in brief: as §4
Mus musculus [16] = assay: Anticonvulsant activity in mouse assessed as protection against subcutaneous pentylenetetrazol-induced seizures at 100 mg/kg, ip measured after 4 hrs; assay type: functional, organism-based
Method in brief: (§5)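 Mice dosed ip as 0.5% methylcellulose suspension; pentylenetetrazole 85 mg/kg in 0.9% NaCl injected subcutaneously into posterior midline, animals watched at least 30 min. Protection = no threshold seizure (single clonic spasm episode lasting ≥5 s); scored protected/tested.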

Mus musculus [17] = assay: Anticonvulsant activity in mouse assessed as protection against subcutaneous pentylenetetrazol-induced seizures at 30 mg/kg, ip measured after 0.5 hrs; assay type: functional, organism-based; method in brief: as §5
Mus musculus [18] = assay: Anticonvulsant activity in mouse assessed as protection against subcutaneous pentylenetetrazol-induced seizures at 30 mg/kg, ip measured after 4 hrs; assay type: functional, organism-based; method in brief: as §5
Mus musculus [19] = assay: Neurotoxicity in mouse at 100 mg/kg, ip after 4 hrs by rotarod test; assay type: toxicity, organism-based; settings: in vivo; method in brief: as §3
Mus musculus [20] = assay: Neurotoxicity in mouse at 30 mg/kg, ip after 4 hrs by rotarod test; assay type: toxicity, organism-based; settings: in vivo; method in brief: as §3
in vitro [21] = settings: mouse, liver microsomes
Mus musculus [22] = assay: Anticonvulsant activity in mouse assessed as protection against maximal electric shock-induced seizures at 100 mg/kg, ip measured after 0.5 hrs; assay type: functional, organism-based; method in brief: as §2
Mus musculus [23] = assay: Anticonvulsant activity in mouse assessed as protection against subcutaneous pentylenetetrazol-induced seizures at 100 mg/kg, ip measured after 0.5 hrs; assay type: functional, organism-based; method in brief: as §5
[24] = Retention time of the compound in mouse liver microsomes at 20 uM preincubated for 15 mins followed by addition of NADPH-regenerating system measured after 5 to 90 mins by […] analysis; assay type: ADME
Method in brief: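 Mouse liver microsomes (0.4 mg/mL) with test compound (20 µM) in 100 mM potassium phosphate, pH 7.4, were preincubated 15 min at 37 °C. An NADPH-regenerating system was then added and incubation ran 5–90 min at 37 °C. Levallorphan (20 µM) served as internal standard, and reactions were quenched with perchloric acid. The supernatant was analysed by UPLC/MS. Duplicate incubations.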

in vitro [25] = settings: mouse, liver microsomes; remark: listed apart in the source
Rattus norvegicus [26] = assay: Neurotoxicity in rat at 30 mg/kg, po after […] by rotarod test; assay type: toxicity, organism-based; settings: in vivo
Rattus norvegicus [27] = assay: Neurotoxicity in rat at 30 mg/kg, po after 1 hr by rotarod test; assay type: toxicity, organism-based; settings: in vivo
Rattus norvegicus [28] = assay: Anticonvulsant activity in rat assessed as protection against maximal electric shock-induced seizures at 30 mg/kg, po measured after 2 hrs; assay type: functional, organism-based
Method in brief: (§6)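 Rats dosed ip or orally as 0.5% methylcellulose suspension; maximal electroshock at listed time. Protection = abolition of hindlimb tonic extension; 4 rats per group, scored protected/tested.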

Rattus norvegicus [29] = assay: Neurotoxicity in rat at 30 mg/kg, po after 4 hrs by rotarod test; assay type: toxicity, organism-based; settings: in vivo
Rattus norvegicus [30] = assay: Anticonvulsant activity in rat assessed as protection against maximal electric shock-induced seizures at 30 mg/kg, po measured after 0.5 hrs; assay type: functional, organism-based; method in brief: as §6
Rattus norvegicus [31] = assay: Anticonvulsant activity in rat assessed as protection against maximal electric shock-induced seizures at 30 mg/kg, po measured after […]; assay type: functional, organism-based
Rattus norvegicus [32] = assay: Anticonvulsant activity in rat assessed as protection against maximal electric shock-induced seizures at 30 mg/kg, po measured after 4 hrs; assay type: functional, organism-based; method in brief: as §6
Rattus norvegicus [33] = assay: Neurotoxicity in rat at 30 mg/kg, po after 2 hrs by rotarod test; assay type: toxicity, organism-based; settings: in vivo
Rattus norvegicus [34] = assay: Neurotoxicity in rat at 30 mg/kg, po after 0.5 hrs by rotarod test; assay type: toxicity, organism-based; settings: in vivo
Mus musculus [35] = assay: Neurotoxicity in mouse at 100 mg/kg, ip after 2 hrs by rotarod test; assay type: toxicity, organism-based; settings: in vivo; method in brief: as §3
Mus musculus [36] = assay: Anticonvulsant activity in mouse assessed as protection against subcutaneous pentylenetetrazol-induced seizures at 300 mg/kg, ip measured after 4 hrs; assay type: functional, organism-based; method in brief: as §5

Structure (SMILES)	inhibition (INH) (Vibrio harveyi [1]) [%]	Activity (Mus musculus [2])	Activity (Mus musculus [3])	inhibition (INH) (Vibrio harveyi [4]) [%]	Activity (Vibrio harveyi [5])	inhibition (INH) (Vibrio harveyi [7]) [%]	Activity (Mus musculus [8])	Activity (Vibrio harveyi [9])	inhibition (INH) (Vibrio harveyi [10]) [%]	Activity (Mus musculus [11])	Activity (Vibrio harveyi [12])	Activity (Mus musculus [13])	Activity (Mus musculus [14])	Activity (Vibrio harveyi [15])	Activity (Mus musculus [16])	Activity (Mus musculus [17])	Activity (Mus musculus [18])	Activity (Mus musculus [19])	Activity (Mus musculus [20])	Activity (Mus musculus [22])	also measured
Cc1cccc(C)c1OCCOCCNC(C)CO (stereo unspecified)	48	inactive	Toxic	27	27	75	inactive	29	70	Toxic	19	Non-toxic	inactive	24	inactive	inactive	inactive	Non-toxic	Non-toxic		Activity (Mus musculus [6]): Non-toxic
Cc1cc(C)c(OCCOCCNC(C)CO)c(C)c1 (stereo unspecified)	43	inactive		38	19	62	inactive	24	81	Toxic	24	Non-toxic		25	inactive	inactive	inactive	Non-toxic	Non-toxic	Active	half-life at 20 µM (in vitro [21]): 2.27 h; Activity (Mus musculus [23]): inactive; Retention_time [24]: 4.31 min; microsomal CLint at 20 µM (in vitro [25]): 13 µL/min/mg
Cc1cccc(C)c1OCCOCCN[C@@H]1CCCC[C@H]1O (racemic)	33	inactive	Non-toxic	52	26	75	inactive	25	82	Toxic	22	Non-toxic	inactive	29	inactive	inactive	inactive	Non-toxic	Non-toxic	Active	Activity (Rattus norvegicus [26]): Non-toxic; Activity (Rattus norvegicus [27]): Non-toxic; Activity (Rattus norvegicus [28]): inactive; Activity (Rattus norvegicus [29]): Non-toxic; Activity (Rattus norvegicus [30]): inactive; Activity (Mus musculus [23]): inactive; Activity (Rattus norvegicus [31]): inactive; Activity (Rattus norvegicus [32]): inactive; Activity (Rattus norvegicus [33]): Non-toxic; Activity (Rattus norvegicus [34]): Non-toxic
Cc1cccc(OCCN2CCC(O)CC2)c1C																		Non-toxic			Activity (Mus musculus [35]): Non-toxic
CCC(CO)NCCOCCOc1c(C)cccc1C (stereo unspecified)		inactive	Toxic				inactive			Toxic		Non-toxic	inactive			inactive	inactive		Non-toxic	Active	Activity (Mus musculus [36]): inactive; Activity (Mus musculus [23]): inactive
